Active and inactive are the calls of the source. The calls are words filed in the database; no cut-off is given here.
Key:
P388 = assay: Cytotoxicity against mouse P388 cells after 72 hrs by hemocytometer-based cell counting method; type: functional; details: P388, 72 h, read-out: LD50 (the source's name)
Procedure, shortened: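 P-388 mouse lymphoid leukemia cells grown in tissue culture with the nucleoside present; cytotoxicity expressed as the LD50 concentration in µg/mL.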

Human alphaherpesvirus 1 = assay: Antiviral activity against Herpes simplex virus 1 HF assessed as inhibition of virus-induced cytopathogenicity; type: functional, organism-based
Procedure, shortened: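 Cytopathogenic effect of HSV-1 strain HF was scored in infected cell cultures exposed to the nucleoside. The procedure was a modified Ehrlich method, as run in earlier work.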

N/C(=N/O)c1ncn([C@@H]2O[C@H](CO)[C@@H](N)[C@H]2O)n1
CC50 (P388): > 100 µg/mL
Activity (Human alphaherpesvirus 1): inactive

N[C@H]1[C@@H](O)[C@H](n2cnc(C(=O)NO)n2)O[C@@H]1CO
CC50 (P388): > 100 µg/mL
Activity (Human alphaherpesvirus 1): inactive

N/N=C(/N)c1ncn([C@@H]2O[C@H](CO)[C@@H](N)[C@H]2O)n1
CC50 (P388): > 100 µg/mL
Activity (Human alphaherpesvirus 1): inactive

NC(=O)c1ncn([C@@H]2O[C@H](CO)[C@@H](N)[C@H]2O)n1
CC50 (P388): > 100 µg/mL
Activity (Human alphaherpesvirus 1): inactive

NC(=O)c1ncnn1[C@@H]1O[C@H](CO)[C@@H](N)[C@H]1O
CC50 (P388): > 100 µg/mL
Activity (Human alphaherpesvirus 1): inactive

NNC(=O)c1ncn([C@@H]2O[C@H](CO)[C@@H](N)[C@H]2O)n1
CC50 (P388): > 100 µg/mL
Activity (Human alphaherpesvirus 1): inactive
